Calls of active or inactive are those of the source. The rule behind the calls is not given here.
Columns and labels:
Aspergillus fumigatus [1] = test: Antifungal activity against Aspergillus fumigatus at 10 mg/disk after 48 hrs; assay type: functional
Procedure, shortened: (§1)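 Paper disk diffusion assay against Aspergillus fumigatus on potato dextrose agar. Compound was applied per disk, and activity was recorded after 48 h incubation. Other assay conditions follow an earlier published method.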

Aspergillus fumigatus [2] = test: Antifungal activity against Aspergillus fumigatus at 5 mg/disk after 48 hrs; assay type: functional; procedure, shortened: as §1
Aspergillus fumigatus [3] = test: Antifungal activity against Aspergillus fumigatus at 1 mg/disk after 48 hrs; assay type: functional; procedure, shortened: as §1
Aspergillus fumigatus [4] = test: Antifungal activity against Aspergillus fumigatus at 0.5 mg/disk after 48 hrs; assay type: functional; procedure, shortened: as §1
Aspergillus fumigatus [5] = test: Antifungal activity against Aspergillus fumigatus up to 100 ug/disk after 48 hrs; assay type: functional, organism-based; procedure, shortened: as §1

Q: What does the source list for `CCOC(=O)C[C@H](O)C[C@H](O)CC[C@@H]1[C@@H]2C(=CCC[C@@H]2OC(=O)[C@@H](C)CC)C=C[C@@H]1C`?
A: Activity (Aspergillus fumigatus [1]): inactive; Activity (Aspergillus fumigatus [2]): inactive; Activity (Aspergillus fumigatus [3]): inactive; Activity (Aspergillus fumigatus [4]): inactive

Q: How did the “inhibition zone (IZ)” value (Aspergillus fumigatus [1]) turn out when `CC[C@H](C)C(=O)O[C@H]1CCC[C@@H]2CC[C@H](C)[C@H](CC[C@@H](O)C[C@@H](O)CC(=O)[O-])[C@H]21.[Na+]` was run?
A: Its value is 22 mm.

Q: What about the “inhibition zone (IZ)” value (Aspergillus fumigatus [2]) of the same compound?
A: The value was 18 mm.

Q: What about the Activity (Aspergillus fumigatus [4]) of the same compound?
A: The Activity was “inactive”.

Q: With `C[C@H]1C(=O)C=C2CCCC[C@@H]2[C@H]1CC[C@@H](O)C[C@@H](O)CC(=O)O` as the compound, how does the Activity (Aspergillus fumigatus [5]) read?
A: Its Activity is “inactive”.

Q: How did the Activity (Aspergillus fumigatus [5]) turn out when `C[C@@H]1[C@H](CC[C@@H](O)C[C@@H](O)CC(=O)O)[C@H]2CCCCC2=C[C@H]1O` was run?
A: The Activity was “inactive”.

Q: `CC[C@H](C)C(=O)O[C@H]1CCC[C@@H]2C=C[C@H](C)[C@H](CC[C@@H](O)C[C@@H](O)CC(=O)[O-])[C@@H]12.[Na+]` was tested. Which “inhibition zone (IZ)” value (Aspergillus fumigatus [1]) did it give?
A: Its value is 32 mm.

Q: And the “inhibition zone (IZ)” value (Aspergillus fumigatus [2])?
A: The value was 21 mm.

Q: What about the “inhibition zone (IZ)” value (Aspergillus fumigatus [3]) of the same compound?
A: The value was 16 mm.

Q: What about the Activity (Aspergillus fumigatus [4]) of the same compound?
A: The Activity was “inactive”.

Q: For `C[C@H]1C=CC2=CCC[C@H](O)[C@@H]2[C@H]1CC[C@@H](O)C[C@@H](O)CC(=O)O`, which Activity (Aspergillus fumigatus [5]) is on record?
A: Its Activity is “inactive”.

Q: How did the “inhibition zone (IZ)” value (Aspergillus fumigatus [1]) turn out when `C[C@@H]1[C@H](O)[C@@H](C)/C=C/C=C/C=C/C=C/C=C/C=C/C=C/[C@H](O[C@@H]2O[C@H](C)[C@@H](O)[C@H](N)[C@@H]2O)C[C@@H]2O[C@](O)(C[C@@H](O)C[C@@H](O)[C@H](O)CC[C@@H](O)C[C@@H](O)CC(=O)O[C@H]1C)C[C@H](O)[C@H]2C(=O)O` [AMPHOTERICIN B] was run?
A: The value was 13 mm.

Q: What about the “inhibition zone (IZ)” value (Aspergillus fumigatus [2]) of the same compound?
A: Its value is 14 mm.

Q: And the “inhibition zone (IZ)” value (Aspergillus fumigatus [3])?
A: Its value is 11 mm.
